Reference: ChEMBL document CHEMBL1147803, “2,5-Disubstituted pyrrolidine carboxylates as potent, orally active sphingosine-1-phosphate (S1P) receptor agonists” (Bioorg Med Chem Lett, 2006)
The source made the active and inactive calls. No cut-off for these calls is given here.

What was measured:
[1] = Volume of distribution in Sprague-Dawley rat at 1 mg/kg, iv or 2 mg/kg, po; format: ADME, organism-based; conditions: in vivo, read-out: Vdss
[2] = target: T1, Sphingosine 1-phosphate receptor 4 (Homo sapiens, UniProt O95977); test: Displacement of [33P]S1P from S1P4 expressed in CHO cells; format: cell-based
T1 sequence (O95977 whole entry): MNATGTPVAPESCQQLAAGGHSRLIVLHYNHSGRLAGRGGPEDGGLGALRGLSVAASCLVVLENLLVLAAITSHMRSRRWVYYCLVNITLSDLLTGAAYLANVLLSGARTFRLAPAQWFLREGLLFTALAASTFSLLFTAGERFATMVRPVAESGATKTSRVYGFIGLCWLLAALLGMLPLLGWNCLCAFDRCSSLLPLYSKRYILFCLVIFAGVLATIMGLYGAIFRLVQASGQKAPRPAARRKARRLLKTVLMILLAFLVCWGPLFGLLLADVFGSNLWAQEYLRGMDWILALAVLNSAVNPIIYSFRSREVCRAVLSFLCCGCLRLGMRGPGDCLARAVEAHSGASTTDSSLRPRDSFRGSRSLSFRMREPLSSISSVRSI
In short: (§1)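 Competitive radioligand binding with [33P]S1P on membranes from CHO cells expressing each of the five S1P receptor subtypes (S1P1–5).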

[3] = Half life in Sprague-Dawley rat at 1 mg/kg, iv or 2 mg/kg, po; format: ADME, organism-based; conditions: in vivo
[4] = Bioavailability in Sprague-Dawley rat at 1 mg/kg, iv and 2 mg/kg, po; format: ADME, organism-based; conditions: in vivo
[5] = species on record: Mus musculus; test: Lowering of peripheral blood lymphocytes in mouse; format: functional
In short: (§2)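 Mice were dosed orally, and circulating peripheral blood lymphocytes were counted 3 h after administration.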

[6] = target: T2, Sphingosine 1-phosphate receptor 3 (Homo sapiens, UniProt Q99500); test: Displacement of [33P]S1P from S1P3 expressed in CHO cells; format: cell-based; in short: as §1
[7] = target: T3, Sphingosine 1-phosphate receptor 5 (Homo sapiens, UniProt Q9H228); test: Displacement of [33P]S1P from S1P5 expressed in CHO cells; format: cell-based; in short: as §1
[8] = target: T4, Sphingosine 1-phosphate receptor 1 (Homo sapiens, UniProt P21453); test: Displacement of [33P]S1P from S1P1 expressed in CHO cells; format: cell-based; in short: as §1
[9] = target: Sphingosine 1-phosphate receptor 2 (Homo sapiens, UniProt O95136); test: Displacement of [33P]S1P from S1P2 expressed in CHO cells; format: cell-based; in short: as §1
[10] = Plasma clearance in Sprague-Dawley rat at 1 mg/kg, iv or 2 mg/kg, po; format: ADME, organism-based
[11] = target: T2, Sphingosine 1-phosphate receptor 3; test: Activity at S1P3 receptor by [35S]GTP-gammaS binding assay; format: functional; conditions: filed as agonist
[12] = target: T4, Sphingosine 1-phosphate receptor 1; test: Activity at S1P1 receptor by [35S]GTP-gammaS binding assay; format: functional; conditions: filed as agonist
[13] = target: T3, Sphingosine 1-phosphate receptor 5; test: Activity at S1P5 receptor by [35S]GTP-gammaS binding assay; format: functional; conditions: filed as agonist
[14] = test system: Mus musculus; test: Lowering of peripheral blood lymphocytes in mouse at 10 mg/kg; format: functional, organism-based; design: dose 10 mg/kg; in short: as §2

Sphingosine 1-phosphate receptor 2, sequence (O95136 whole entry): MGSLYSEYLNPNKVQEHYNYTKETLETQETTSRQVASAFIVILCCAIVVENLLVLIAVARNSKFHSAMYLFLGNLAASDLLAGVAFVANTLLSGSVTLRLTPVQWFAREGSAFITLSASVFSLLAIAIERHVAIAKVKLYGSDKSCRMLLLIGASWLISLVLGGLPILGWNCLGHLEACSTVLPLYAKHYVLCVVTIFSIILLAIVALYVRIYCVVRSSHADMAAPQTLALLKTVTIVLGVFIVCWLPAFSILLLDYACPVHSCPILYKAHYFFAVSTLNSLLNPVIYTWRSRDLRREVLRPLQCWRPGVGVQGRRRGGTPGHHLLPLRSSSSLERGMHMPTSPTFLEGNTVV
T3 sequence (Q9H228 whole entry): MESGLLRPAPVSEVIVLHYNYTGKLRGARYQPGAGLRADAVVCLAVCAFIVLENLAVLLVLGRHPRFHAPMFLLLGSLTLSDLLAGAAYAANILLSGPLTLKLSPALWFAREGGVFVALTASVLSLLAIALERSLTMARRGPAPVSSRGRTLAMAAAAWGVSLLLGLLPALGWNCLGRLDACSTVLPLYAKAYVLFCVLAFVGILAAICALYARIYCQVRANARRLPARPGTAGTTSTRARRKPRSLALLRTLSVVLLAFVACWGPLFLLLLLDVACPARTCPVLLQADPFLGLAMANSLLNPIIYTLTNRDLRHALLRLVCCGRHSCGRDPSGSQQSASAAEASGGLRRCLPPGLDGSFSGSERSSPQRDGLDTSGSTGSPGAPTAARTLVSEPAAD
T4 sequence (P21453 whole entry): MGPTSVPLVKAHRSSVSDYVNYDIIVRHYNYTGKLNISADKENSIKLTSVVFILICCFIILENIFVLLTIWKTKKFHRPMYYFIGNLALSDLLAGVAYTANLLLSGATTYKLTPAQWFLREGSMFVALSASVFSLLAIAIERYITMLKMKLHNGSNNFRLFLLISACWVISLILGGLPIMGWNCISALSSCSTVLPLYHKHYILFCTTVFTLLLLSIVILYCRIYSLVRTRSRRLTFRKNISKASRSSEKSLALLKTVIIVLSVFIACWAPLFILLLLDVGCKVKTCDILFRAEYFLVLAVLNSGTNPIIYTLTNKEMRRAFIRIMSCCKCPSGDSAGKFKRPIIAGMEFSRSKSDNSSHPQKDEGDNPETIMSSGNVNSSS
T2 sequence (Q99500 whole entry): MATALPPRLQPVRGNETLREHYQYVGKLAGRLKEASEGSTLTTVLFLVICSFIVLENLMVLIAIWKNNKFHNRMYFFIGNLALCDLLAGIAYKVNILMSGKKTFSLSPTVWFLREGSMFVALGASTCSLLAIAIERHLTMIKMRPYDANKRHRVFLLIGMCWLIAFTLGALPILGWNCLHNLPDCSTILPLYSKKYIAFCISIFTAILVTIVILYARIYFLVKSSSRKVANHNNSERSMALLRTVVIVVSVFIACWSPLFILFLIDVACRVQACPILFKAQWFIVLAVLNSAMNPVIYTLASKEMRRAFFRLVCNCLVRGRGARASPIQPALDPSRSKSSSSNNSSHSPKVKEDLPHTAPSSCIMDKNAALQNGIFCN

Compound | Vd [1] [L/kg] | IC50 [2] [nM] | half-life [3] [h] | bioavailability [4] [%] | ED50 [5] [mg/kg] | IC50 [6] [nM] | IC50 [7] [nM] | IC50 [8] [nM] | IC50 [9] [nM] | clearance [10] [mL/min/kg] | Activity [11] | Activity [12] | Activity [13] | IC50 ([9]; cho) [nM] | Activity [14]
O=C(O)C[C@@H]1CC[C@H](c2ccc(-c3noc(-c4ccc([C@@H]5CCC(F)(F)C5)cc4)n3)cc2)N1 (stereo in doubt; form 2) [listing 1 of 2 here] | 2.3 | 720 | 2.2 | 48 | 0.3 | 3800 | 15 | 0.64 | > 10000 | 9.7 | – | – | – | – | –
O=C(O)C[C@@H]1CC[C@H](c2ccc(-c3noc(-c4ccc([C@@H]5CCC(F)(F)C5)cc4)n3)cc2)N1 (stereo in doubt; form 1) [listing 1 of 2 here] | – | – | – | – | – | – | – | – | – | – | Agonist | Agonist | Agonist | – | –
O=C(O)C[C@@H]1CC[C@H](c2ccc(-c3noc(-c4ccc([C@@H]5CCC(F)(F)C5)cc4)n3)cc2)N1 (stereo in doubt; form 2) [listing 2 of 2 here] | – | – | – | – | – | – | – | – | – | – | Agonist | Agonist | Agonist | – | –
O=C(O)C[C@@H]1CC[C@H](c2ccc(-c3noc(-c4ccc([C@@H]5CCC(F)(F)C5)cc4)n3)cc2)N1 (racemic) [listing 1 of 2 here] | – | 570 | – | – | – | 2500 | 13 | 1.2 | – | – | – | – | – | > 10000 | –
O=C(O)C[C@@H]1CC[C@H](c2ccc(-c3noc(-c4ccc([C@@H]5CCC(F)(F)C5)cc4)n3)cc2)N1 (racemic) [listing 2 of 2 here] | – | – | – | – | – | – | – | – | – | – | Agonist | Agonist | Agonist | – | –
O=C(O)C[C@@H]1CC[C@H](c2ccc(-c3noc(-c4ccc([C@H]5CCC(F)(F)C5)cc4)n3)cc2)N1 (racemic) | – | 720 | – | – | – | 2200 | 16 | 0.8 | > 10000 | – | Agonist | Agonist | Agonist | – | –
O=C(O)C[C@@H]1CC[C@H](c2ccc(-c3noc(-c4ccc([C@@H]5CCC(F)(F)C5)cc4)n3)cc2)N1 (stereo in doubt; form 1) [listing 2 of 2 here] | – | 1500 | – | – | – | 7800 | 19 | 2.9 | – | – | – | – | – | > 10000 | –
CC(C)Cc1ccc(-c2nc(-c3ccc([C@@H]4CC[C@@H](CC(=O)O)N4)cc3)no2)cc1 (racemic) | 3 | 700 | 3.5 | 40 | – | > 10000 | 100 | 8 | > 10000 | 8.4 | Agonist | Agonist | Agonist | – | Active
CC(C)Cc1ccc(-c2nc(-c3ccc([C@H]4CC[C@@H](C(=O)O)N4)cc3)no2)cc1 (racemic) | – | 1000 | – | – | – | > 10000 | 1280 | 75 | > 10000 | – | Agonist | Agonist | Agonist | – | –
O=C(O)C[C@@H]1CC[C@H](c2ccc(-c3noc(-c4ccc(C5CCCCC5)cc4)n3)cc2)N1 (racemic) | – | 350 | – | – | – | 1700 | 20 | 0.7 | > 10000 | – | Agonist | Agonist | Agonist | – | –
CC(C)Cc1ccc(-c2nc(-c3ccc([C@H]4CC[C@@H](CCC(=O)O)N4)cc3)no2)cc1 (racemic) | – | 540 | – | – | – | > 10000 | 30 | 4.5 | > 10000 | – | Agonist | Agonist | Agonist | – | –
CC(C)Cc1ccc(-c2nc(-c3ccc([C@@H]4CC[C@@H](CCC(=O)O)N4)cc3)no2)cc1 (racemic) | – | 630 | – | – | – | 6700 | 80 | 5.7 | > 10000 | – | Agonist | Agonist | Agonist | – | –
O=C(O)C[C@@H]1CC[C@H](c2ccc(-c3noc(-c4ccc(C5CCCC5)cc4F)n3)cc2)N1 (racemic) | – | 1400 | – | – | – | > 10000 | 60 | 2.7 | > 10000 | – | Agonist | Agonist | Agonist | – | –
CC(C)Cc1ccc(-c2nc(-c3ccc([C@H]4CC[C@@H](CC(=O)O)N4)cc3)no2)cc1 (racemic) | 2.9 | 1000 | 4.1 | 48 | – | > 10000 | 200 | 3.3 | > 10000 | 6.6 | Agonist | Agonist | Agonist | – | Active
O=C(O)C[C@@H]1CC[C@H](c2ccc(-c3noc(-c4ccc(C5CCCC5)c(F)c4)n3)cc2)N1 (racemic) | – | 2100 | – | – | – | 7600 | 30 | 2 | > 10000 | – | Agonist | Agonist | Agonist | – | –
CC(C)Cc1ccc(-c2nc(-c3ccc([C@@H]4CC[C@@H](C(=O)O)N4)cc3)no2)cc1 (racemic) | – | 300 | – | – | – | 10000 | 180 | 17 | > 10000 | – | Agonist | Agonist | Agonist | – | –
